# Many of the other results were omitted from the sample, so hits are more common in it than they were.
# A1 apoptosis 2 – A1 inhibition read as caspase activation | MEF A1-2A-BIM cells, caspase-Glo luminescence, 3 h; percent of clofoctol response, DMSO zero | caspase activation, % (test concentration not listed) | 24,000 tested, under 10 active; in the data active means caspase activation above about 5.9%; inconclusive means no clear call, values can overlap the other calls; inactive means below about 2.2%
#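 Evaluation: Caspase-3/7 activity from luminescence increase | Assay system: A1-2A-BIM mouse embryonic fibroblasts | Quantity: 2500 MEF cells/well | Medium: RPMI-1640 plus 10% FBS | Detection: Caspase-Glo 3/7 luminescence, 1 h at room temperature | Dosing: 50 nL compound per well, pinned | Timing: Cells settled overnight, compound exposure 3 h at 37 °C, 5% CO2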
# T cruzi intra – inhibitors of intracellular Trypanosoma cruzi | intracellular Trypanosoma cruzi in host cells, plate reader | 4.9% of 22,000 active | activity score (inhibition), % at 5.01 µM; in the data active means activity score above about 55%; inconclusive means no clear call, values can overlap the other calls;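 further: parasites and compound incubated about four days before reading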
# INS-1E ATP HTS – INS-1E beta cell protection from cytokine death. INS-1E cytokine-induced death, ATP luminescence, 48 h; normalised: neutral wells 0, positive control 100. protection from cytokine-induced ATP loss, % at 10 µM. 0.1% of 20,000 active. AID 488910;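 active means mean replicate protection from cytokine-induced ATP loss at least 50% and at least 75% of replicates each reaching 50%; inconclusive means meets only one of the two criteria, mean or replicate share; inactive means fails both the mean and replicate share criteria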
#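 Test system: INS-1E rat cells | Quantity: 8000 cells per well | Medium: Phenol-red-free RPMI with 5% fetal bovine serum | Reagent: Cytokine cocktail of IFN-γ, TNF-α and IL-1β | Doses: One compound concentration, pin transfer | Timing: 48 h co-treatment, 10 min post-lysis read | Technique: Luminescent ATP assay (CellTiter-Glo)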
# A number is an active result; 0 = inactive; ? = inconclusive; - = no result shown.
SMILES,A1 apoptosis 2,T cruzi intra,INS-1E ATP HTS
Cc1cccc(CN(C)C[C@@H]2Oc3ncc(-c4cc5ccccc5o4)cc3C(=O)N([C@H](C)CO)C[C@@H]2C)c1,0,70,-
C[C@@H]1CN([C@@H](C)CO)C(=O)c2cccc(NC(=O)c3ccc(-c4nccs4)cc3)c2O[C@H]1CN(C)CC1CCCCC1,0,64,0
C[C@H](CO)N1C[C@H](C)[C@H](CN(C)Cc2ccc(Cl)c(Cl)c2)Oc2ccc(NC(=O)Cc3cn(C)c4ccccc34)cc2C1=O,0,56,0
COCCOC(=O)N1C(=O)[C@@]2(c3cc(C#CCC(C(=O)OC)C(=O)OC)ccc31)[C@H](c1ccc(OCCO)cc1)N1[C@H](c3ccccc3)[C@H](c3ccccc3)OC(=O)[C@H]1[C@@H]2C(=O)N1CCN(c2ncccn2)CC1,0,-,-
CC1=C(C/C=N/NC(=O)c2ccccc2O)C(C)(C)CCC1,0,0,0
C[C@H]1CN([C@@H](C)CO)C(=O)c2cc(NS(=O)(=O)c3ccc(Cl)cc3)ccc2O[C@H]1CN(C)Cc1ccc(C(=O)Nc2ccccc2N)cc1,-,73,0
O=C(CCCCCC(=O)Nc1ccccc1O)N/N=C/[C@H](O)[C@@H](O)[C@H](O)[C@H](O)CO[C@H]1O[C@H](CO)[C@H](O)[C@H](O)[C@H]1O,0,-,-
C[C@H]1CN([C@@H](C)CO)C(=O)Cc2cc(NC(=O)Nc3ccc(C(F)(F)F)cc3)ccc2O[C@@H]1CN(C)Cc1ccc(C(F)(F)F)cc1,0,69.4,0
C[C@@H]1CN([C@H](C)CO)C(=O)c2cc(NC(=O)Nc3ccc(C(F)(F)F)cc3)ccc2O[C@@H]1CN(C)C(=O)Nc1ccc(C(F)(F)F)cc1,-,0,0
O=C(O)c1ccc(/C=N/NC(=O)c2ccccc2O)cc1,-,0,0
C[C@H](CO)N1C[C@H](C)[C@@H](CN(C)S(=O)(=O)c2ccc(Cl)cc2)Oc2c(NC(=O)c3ccc(-c4nccs4)cc3)cccc2C1=O,-,0,0
C[C@@H]1CN([C@H](C)CO)C(=O)c2cc(NC(=O)Nc3ccc(C(F)(F)F)cc3)ccc2O[C@H]1CN(C)Cc1ccc2c(c1)OCO2,-,0,0
O=C(CCCCCC(=O)N/N=C/c1cccnc1Br)NO,0,-,-
C[C@@H]1CN([C@H](C)CO)C(=O)c2cccc(NC(=O)Nc3ccccc3)c2O[C@H]1CN(C)Cc1ccc(C(=O)O)cc1,0,0,0
C[C@@H]1CN([C@@H](C)CO)C(=O)c2cccc(NC(=O)c3cnccn3)c2O[C@@H]1CN(C)Cc1ccc(Oc2ccccc2)cc1,0,0,0
COC(=O)CCCCCCC(=O)N/N=C/c1cccc(O)c1,-,0,0
COc1cc(Cl)c(/C=N/NC(=O)CCCCCCC(=O)Nc2ccccc2O)c(Cl)c1OC,-,0,0
COc1ccc(NC(=O)Nc2cccc3c2O[C@H](CN(C)Cc2ccncc2)[C@H](C)CN([C@@H](C)CO)C3=O)cc1,0,0,0
COc1ccc(CN(C)C[C@@H]2Oc3ccc(NS(=O)(=O)c4ccc(C)cc4)cc3CC(=O)N([C@H](C)CO)C[C@H]2C)cc1,-,68,0
COc1ccc(/C=N/NC(=O)c2ccccn2)cc1O,0,0,0
COc1ccc(S(=O)(=O)N(C)C[C@H]2Oc3c(NC(=O)Nc4ccc(C(F)(F)F)cc4)cccc3C(=O)N([C@@H](C)CO)C[C@H]2C)cc1,0,67,0
C[C@H](CO)N1C[C@H](C)[C@H](CN(C)Cc2ccc(C(F)(F)F)cc2)Oc2ccc(NS(=O)(=O)c3ccc(F)cc3)cc2C1=O,0,0,0
CCO[C@@H]1OC(C(=O)N2CCN(Cc3ccccc3)CC2)=C[C@H](C(C)(C)C)[C@H]1CCCO,0,-,-
C[C@H](CO)N1C[C@H](C)[C@@H](CN(C)Cc2ccc(Cl)c(Cl)c2)Oc2ccc(NC(=O)Nc3ccc(F)cc3)cc2CC1=O,0,-,-
COc1ccc(CN(C)C[C@@H]2Oc3ccc(NC(=O)Nc4ccccc4)cc3CC(=O)N([C@@H](C)CO)C[C@H]2C)cc1,0,-,-
SMILES,A1 apoptosis 2,T cruzi intra,INS-1E ATP HTS
C[C@H](CO)N1C[C@H](C)[C@@H](CN(C)Cc2ccccc2)Oc2c(NC(=O)c3ccncc3)cccc2C1=O,-,79,0
C[C@H]1CN([C@@H](C)CO)C(=O)c2cccc(NC(=O)Nc3ccc(C(F)(F)F)cc3)c2O[C@@H]1CN(C)C,0,0,0
C[C@H]1CN([C@@H](C)CO)C(=O)Cc2cc(N(C)C)ccc2O[C@@H]1CN(C)Cc1ccc2c(c1)OCO2,-,63.8,0
COc1ccc(S(=O)(=O)N(C)C[C@H]2Oc3c(NC(=O)Nc4ccc(C(F)(F)F)cc4)cccc3C(=O)N([C@H](C)CO)C[C@@H]2C)cc1,0,?,0
C[C@@H]1CCCCO[C@H](CN(C)C(=O)Nc2ccc(C(F)(F)F)cc2)[C@@H](C)CN([C@H](C)CO)C(=O)c2cc(NC(=O)Nc3cccc4ccccc34)ccc2O1,0,67,0
C[C@H](CO)N1C[C@H](C)[C@H](CN(C)S(=O)(=O)c2ccccc2)OCc2cnnn2CCCC1=O,-,0,-
COc1cc(Br)cc(/C=N/NC(=O)CCCCCCC(=O)Nc2ccccc2O)c1O,-,0,0
NC(=O)[C@H]1[C@@H]2C(=O)O[C@@H](c3ccccc3)[C@@H](c3ccccc3)N2[C@@H](c2ccc(O)cc2)[C@]12C(=O)Nc1ccccc12,0,-,-
O=C(NO)c1cccc(C(=O)N/N=C/Cc2ccccc2)c1,0,0,0
C[C@H](CO)N1C[C@H](C)[C@H](CN(C)Cc2ccc(Cl)c(Cl)c2)Oc2ccc(NC(=O)Nc3ccc(F)cc3)cc2CC1=O,-,?,0
C[C@H](CO)N1C[C@H](C)[C@H](CN(C)Cc2ccccc2)Oc2ccc(NC(=O)Cc3ccccc3)cc2CC1=O,0,0,0
C[C@@H]1CCCCO[C@@H](CN(C)Cc2ccc(C(=O)Nc3ccccc3N)cc2)[C@@H](C)CN([C@H](C)CO)C(=O)c2cc(NS(=O)(=O)c3cccs3)ccc2O1,-,62,0
C[C@H]1CN([C@@H](C)CO)C(=O)Cc2cc(NS(=O)(=O)c3ccc(F)cc3)ccc2O[C@H]1CN(C)Cc1ccc(-c2ccccc2)cc1,0,0,0
C[C@H](CO)N1C[C@H](C)[C@@H](CN(C)Cc2ccc(C(=O)Nc3ccccc3N)cc2)Oc2ccc(NC(=O)Cn3cnnn3)cc2C1=O,-,69,0
C[C@@H]1CN([C@@H](C)CO)C(=O)c2cccc(NC(=O)c3ccncc3)c2O[C@@H]1CN(C)Cc1ccccc1,-,0,0
C[C@@H]1CN([C@H](C)CO)C(=O)c2cccc(NC(=O)c3ccncc3)c2O[C@@H]1CN(C)C(=O)Nc1ccc(F)cc1,0,0,0
COc1cc(Cl)c(/C=N\NC(=O)CCCCC(=O)NO)c(Cl)c1OC,0,0,67.8
C[C@H]1CN([C@@H](C)CO)C(=O)Cc2cc(NS(=O)(=O)c3ccccc3)ccc2O[C@H]1CN(C)Cc1ccc(Oc2ccccc2)cc1,0,0,0
